Screening results (PubChem)
Mac1 fbg enh – increases human CD11b/CD18 adhesion to fibrinogen; K562 CD11b/CD18 adhesion to fibrinogen, ATPlite luminescence; P05107+P11215; 93,000 compounds, 0.07% hits; activation, % at 10 µM; AID 1499;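 active = 10 µM primary screen giving 50% or more activity, confirmed by 40% or more on retest at that dose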
MT1-MMP txn act – MT1-MMP promoter transcription activation; HT1080 MT1-MMP promoter luciferase reporter, luminescence, overnight; stronger effect = higher value; activation factor at 10 µM; AID 750; 86,000 compounds, 0.16% hits;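 active = activation factor of at least 2 for MT1-MMP transcription at 10 µM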
SF-1 act – activators of human nuclear receptor SF-1; CHO-K1 Gal4-SF-1 LBD luciferase reporter; % increase over DMSO SF-1-specific signal; activation, % at 10 µM; 65,000 compounds, 1.9% hits;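 active = activation above the mean activation of all tested compounds plus 3 SD, cut at about 50% in these data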
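material = CHO-K1 cells with Gal4–hSF-1 LBD chimera plus Gal4-driven luciferase | compound = 10 µM single point, 1% DMSO | incubation = 20 h compound exposure at 37 °C after 1 h cell settling | measured by = SteadyLite luciferase luminescence | evaluation = percent activation relative to DMSO median and mock-transfected background | control set = DMSO negative control and −SF1 background wells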
RORA act – activators of human nuclear receptor RORA. P35398. CHO-K1 Gal4-RORA LBD luciferase reporter, luminescence; percent increase over mock-subtracted basal signal. activation, % at 10 µM. 65,000 compounds, 1.5% hits;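 active = activation above the mean of all tested compounds plus 3 SD, cut at about 49% in these data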
Target sequence (P35398 whole entry, looked up, the tested form may be a part): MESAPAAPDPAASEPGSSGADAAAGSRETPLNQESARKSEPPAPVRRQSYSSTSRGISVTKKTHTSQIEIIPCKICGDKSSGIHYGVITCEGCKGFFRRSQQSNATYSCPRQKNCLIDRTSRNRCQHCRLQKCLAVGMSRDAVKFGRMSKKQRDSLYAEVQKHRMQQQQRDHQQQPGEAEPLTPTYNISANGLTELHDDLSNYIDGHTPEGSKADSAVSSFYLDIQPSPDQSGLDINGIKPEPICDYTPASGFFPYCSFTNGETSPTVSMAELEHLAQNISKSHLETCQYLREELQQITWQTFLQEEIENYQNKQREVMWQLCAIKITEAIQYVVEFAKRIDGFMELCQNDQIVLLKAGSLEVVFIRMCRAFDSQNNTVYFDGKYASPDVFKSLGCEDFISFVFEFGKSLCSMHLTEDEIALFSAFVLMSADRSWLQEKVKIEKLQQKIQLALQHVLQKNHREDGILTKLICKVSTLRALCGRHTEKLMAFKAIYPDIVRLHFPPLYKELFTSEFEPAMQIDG
TNAP act DEA – human TNAP activation, intermediate phosphate acceptor. activation factor at 20 µM. P05186. AID 813. purified TNAP, CDP-star luminescence, 100 mM DEA, 30 min; stronger effect = higher value; scale: 0 levamisole-inhibited, 1 vehicle-only enzyme. 64,000 tested, under 10 active;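 active = activation factor of at least 2 at 20 µM, relative to controls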
Mac1 fbg inh – blocks human CD11b/CD18 adhesion to fibrinogen | P05107+P11215 | K562 CD11b/CD18 adhesion to fibrinogen, ATPlite luminescence; Mn2+ added to activate the integrin | inhibition, % at 10 µM | 93,000 compounds, 0.54% hits | AID 1497;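 active = primary inhibition of 50% or more at 10 µM, then 40% or more on retest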
Hits are given with their value; i = inactive; nt = no result given. The list is not random: actives were taken first. Their share in the collection is about 2.1%.

SMILES | Mac1 fbg enh | MT1-MMP txn act | SF-1 act | RORA act | TNAP act DEA | Mac1 fbg inh
Cc1ccc(S(=O)(=O)N2CCCC(c3nc(-c4ccc(C)o4)no3)C2)cc1 (centres undefined) | i | i | nt | nt | nt | i
Cc1ccc(CSc2nc3ncccc3[nH]2)cc1 | nt | i | nt | nt | nt | nt
Cc1nc2cc(NC(=O)N3c4ccccc4CC3C)ccc2o1 (centres undefined) | i | i | 79 | i | i | i
O=C(Nc1ccc(NC(=O)C2CC2)nc1)c1cccs1 | i | i | 52 | i | i | i
O=C(Nc1ccc(Cl)cc1)N(Cc1cccs1)Cc1cccs1 | i | i | i | i | i | i
CCOc1ccc(C(=O)Nc2ccc(NC(=O)c3ccco3)c(Cl)c2)cc1Cl | i | i | nt | nt | nt | i
CCOC(=O)c1ccc(NC2c3ccccc3C(=O)N2c2ccccn2)cc1 (centres undefined) | i | nt | nt | nt | nt | i
O=C(Nc1ccc(NC(=O)c2ccco2)nc1)c1cccnc1 | nt | i | 55 | i | i | nt
Cc1nn(CC(=O)NCc2cccc3ccccc23)c(=O)c2ccccc12 | nt | i | nt | nt | nt | nt
CCOCCCNc1ccc(-c2ccccc2)nn1 | i | i | 58 | i | i | i
CN(C)c1ccc(C2=NOC(CN3C(=O)c4ccccc4S3(=O)=O)C2)cc1 (centres undefined) | i | i | i | 60 | i | i
CCc1ccc(OCC(=O)Nc2ccc(-c3nc4ccccc4o3)c(O)c2)cc1 | nt | i | i | i | i | nt
O=C(COc1ccc(Br)cc1Br)NC(=S)N1CCCc2ccccc21 | i | nt | nt | nt | nt | 60
O=C(Nc1ccc(NC(=O)C2CC2)nc1)c1ccco1 | i | i | 51 | i | i | i
CCc1ccc(-c2c(C)sc(NC(C)=O)c2C(N)=O)cc1 | i | nt | nt | nt | nt | i
c1cc(-c2nnc(-c3ccncc3)o2)ccn1 | i | i | i | i | i | i
CC1CCN(C(=O)CN2C(=O)c3ccccc3S2(=O)=O)CC1 | i | i | i | i | i | i
COc1ccc2[nH]c3nc(SCc4nnc(-c5ccc(C)cc5)o4)nnc3c2c1 | i | i | i | i | i | i
O=C(NCCc1cccs1)C1CC(c2ccccc2[N+](=O)[O-])=NO1 (centres undefined) | i | nt | nt | nt | nt | i
COc1ccc(-n2nc3cc(C)c(N)c(Br)c3n2)cc1 | i | i | 64 | 50 | i | i
Cn1c2ccccc2c2ncn(CCCN3CCOCC3)c(=O)c21 | i | i | i | i | i | i
COc1cc(NC(=O)COC(=O)CSc2cc(C)ccc2C)c(C)cc1[N+](=O)[O-] | i | nt | nt | nt | nt | i
COc1ccc(C2N=C(c3ccccc3)C(C)(C)N2O)cc1 (centres undefined) | i | i | nt | nt | nt | i
CCc1cc(-c2[nH]ncc2-c2ccc3c(c2)OCO3)c(O)cc1O | i | i | i | i | i | 70
N#Cc1c(C(F)(F)F)cc(-c2cccc(Cl)c2)[nH]c1=O | i | nt | nt | nt | nt | 106
SMILES | Mac1 fbg enh | MT1-MMP txn act | SF-1 act | RORA act | TNAP act DEA | Mac1 fbg inh
COC(/C=C/Nc1ccc(C)cc1)=C(C#N)C#N | i | nt | nt | nt | nt | i
Nc1c(C(=O)c2ccccc2)oc2ccc(Br)cc12 | i | i | 140 | 53 | i | i
Cc1ccc(SCc2c(C#N)c3ccccc3n2C)cc1 | nt | i | i | i | i | nt
CCOC(=O)c1cc(C)n(Cc2cccc(OC)c2OC)c1C | i | i | i | i | i | 56
Cc1c(-c2nc(N)nc(Nc3ccccc3)n2)oc2ccccc12 | i | 2 | 162 | 89 | i | i
CCc1nnc(NC(=O)CSc2nc(C)c3c(c2C#N)CCCC3)s1 | i | i | 55 | i | i | i
O=C(N/N=C/c1ccccc1O)C1(O)c2ccccc2-c2ccccc21 | i | nt | nt | nt | nt | i
Clc1ccc(CSc2nc3ccncc3[nH]2)cc1 | i | nt | nt | nt | nt | 88
CCCc1cc(C(=O)NC2CCCC2)no1 | i | i | i | 61 | i | i
Cc1ccc(-c2nc(C#N)c(NCc3ccco3)o2)cc1 | i | i | i | 89 | i | i
Cc1ccc(-c2cc3nc(C)cc(NCc4ccco4)n3n2)cc1 | i | i | 51 | 59 | i | i
COc1ccc(OCC(=O)Nc2cccc(-c3nc4ccccc4o3)c2)cc1 | i | i | i | 57 | i | i
O=C(CCCOc1ccc(Cl)cc1Cl)N/N=C/c1ccccc1O | i | nt | nt | nt | nt | i
Cc1nn(-c2ccccc2)c(Cl)c1C(=O)NCc1cccs1 | i | nt | nt | nt | nt | i
CC(=O)C(C)Oc1ccc2c3c(c(=O)oc2c1)CCCC3 (centres undefined) | i | i | i | i | i | i
COC(=O)c1ccc(C(NC(=O)OCc2ccccc2)/C(F)=C/[C@@H](C)C(=O)NC2CCCCC2)cc1 (some centres undefined) | nt | i | nt | nt | nt | nt
CCN(CC)S(=O)(=O)c1ccc2nc(NC(=O)c3cccs3)sc2c1 | i | i | i | 49 | nt | i
Cc1ccc2oc(-c3cccc(NC(=O)C4CCCO4)c3)nc2c1 (centres undefined) | i | i | i | i | i | i
COc1ccc(-c2ncc3ccccn23)cc1 | i | i | 53 | i | i | i
Cc1ccc(OCc2ccc(C(=O)N3CCOCC3)cc2)cc1C | i | i | i | 52 | i | i
O=C(Nc1cccc(-c2nc3cc(Cl)ccc3o2)c1)C1CCCO1 (centres undefined) | i | i | 81 | i | i | i
CCOc1ccc(C(=O)Nc2cccc(-c3nc4cccnc4o3)c2)cc1Cl | 55 | nt | i | i | i | i
COc1cc2c(cc1OC)C(c1cc3ccccc3oc1=O)=NC(C)(C)C2 | nt | i | nt | nt | nt | nt
Cc1ccc(NC2=CC(=O)CC(c3ccco3)C2)c(N)c1 (centres undefined) | i | i | 58 | 50 | i | i
CC1=NN(C(=O)c2ccc(Br)cc2)C(O)(C(F)(F)OC(F)(F)F)C1 (centres undefined) | i | nt | nt | nt | nt | 93
CCCCNS(=O)(=O)c1ccc(S(=O)(=O)NCc2ccncc2)cc1 | nt | i | nt | nt | nt | nt
Cc1ccc(S(=O)(=O)C/N=C(/NC(=S)N(c2ccccc2)c2ccccc2)c2ccccc2)cc1 | i | i | nt | nt | nt | i
O=C(c1ccccc1)c1ccc(N2CCCC2)cc1 | i | i | 77 | i | i | i
C=COC(=O)CSc1nc(-c2cccs2)ccc1C#N | i | i | 69 | i | i | i
CCCn1c(SCC(=O)c2cc(C)n(-c3ccc4c(c3)OCO4)c2C)n[nH]c1=O | i | nt | nt | nt | nt | i
